The target of one experiment is T1, Prolyl endopeptidase FAP (Homo sapiens, UniProt Q12884).
T1 sequence (Q12884 whole entry): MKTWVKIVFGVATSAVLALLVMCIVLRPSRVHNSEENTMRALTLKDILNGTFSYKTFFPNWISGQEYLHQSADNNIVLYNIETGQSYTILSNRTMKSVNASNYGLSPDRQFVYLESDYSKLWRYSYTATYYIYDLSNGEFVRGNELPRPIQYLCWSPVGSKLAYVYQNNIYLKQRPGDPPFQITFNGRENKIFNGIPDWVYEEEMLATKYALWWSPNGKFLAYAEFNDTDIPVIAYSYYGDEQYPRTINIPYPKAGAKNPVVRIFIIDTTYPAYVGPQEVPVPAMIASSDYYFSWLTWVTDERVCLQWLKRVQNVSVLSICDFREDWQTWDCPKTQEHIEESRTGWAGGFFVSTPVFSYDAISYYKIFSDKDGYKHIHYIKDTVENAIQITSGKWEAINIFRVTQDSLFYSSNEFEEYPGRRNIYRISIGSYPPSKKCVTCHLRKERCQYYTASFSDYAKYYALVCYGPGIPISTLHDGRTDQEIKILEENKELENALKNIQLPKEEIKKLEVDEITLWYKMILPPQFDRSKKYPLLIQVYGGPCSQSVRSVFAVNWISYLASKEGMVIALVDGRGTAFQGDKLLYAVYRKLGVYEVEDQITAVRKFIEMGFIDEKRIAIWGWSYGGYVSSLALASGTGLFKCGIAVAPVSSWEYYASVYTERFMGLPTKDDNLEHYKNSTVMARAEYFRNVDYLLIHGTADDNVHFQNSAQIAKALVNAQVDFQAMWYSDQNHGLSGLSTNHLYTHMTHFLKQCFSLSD
The experiment can be described thus: Inhibition of human recombinant FAP expressed in Sf9 cells by fluorescence assay. Summed up: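 Recombinant human FAP, His-tagged, expressed in infected insect cells grown 48 h and purified by His-tag column. Enzyme preincubated with inhibitor (0.5 nM to 50 µM; dissolved in DMSO or 50 mM glycine pH 3.0) 10 min at 27 °C in 25 mM Tris pH 8. Ala-Pro AMC substrate was then added and AMC release read at ex 360/em 460 nm. IC50 was fitted by nonlinear regression.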

In a further experiment the target is Dipeptidyl peptidase 4 (Homo sapiens, UniProt P27487). The experiment can be described thus: Inhibition of human recombinant DPP4 by fluorescence assay.
Dipeptidyl peptidase 4, sequence (P27487 whole entry): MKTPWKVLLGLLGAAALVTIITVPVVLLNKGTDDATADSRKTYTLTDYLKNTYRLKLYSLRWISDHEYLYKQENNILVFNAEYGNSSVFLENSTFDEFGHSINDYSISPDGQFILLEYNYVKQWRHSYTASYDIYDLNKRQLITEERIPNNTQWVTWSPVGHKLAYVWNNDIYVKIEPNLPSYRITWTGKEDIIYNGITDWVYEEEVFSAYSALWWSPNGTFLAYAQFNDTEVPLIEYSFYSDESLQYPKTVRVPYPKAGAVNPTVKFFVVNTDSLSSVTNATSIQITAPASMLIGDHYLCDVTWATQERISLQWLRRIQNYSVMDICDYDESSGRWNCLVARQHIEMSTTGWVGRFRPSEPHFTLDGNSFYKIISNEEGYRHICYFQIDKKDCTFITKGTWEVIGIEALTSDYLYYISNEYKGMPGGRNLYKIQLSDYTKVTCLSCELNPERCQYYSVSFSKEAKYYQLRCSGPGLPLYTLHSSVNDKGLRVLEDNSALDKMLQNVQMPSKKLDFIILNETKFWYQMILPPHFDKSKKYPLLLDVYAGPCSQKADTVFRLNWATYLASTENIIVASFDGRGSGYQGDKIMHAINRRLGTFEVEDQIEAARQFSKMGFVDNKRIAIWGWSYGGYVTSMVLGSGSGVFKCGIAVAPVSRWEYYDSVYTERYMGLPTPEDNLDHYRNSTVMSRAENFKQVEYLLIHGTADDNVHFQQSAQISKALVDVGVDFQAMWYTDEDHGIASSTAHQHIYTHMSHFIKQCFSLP

The structures appear in SMILES notation. pIC50: −log10 of the molar value.

Consider `N#C[C@@H]1CS[C@H]2C[C@](N)(CCc3ccccc3)C(=O)N12`, for which, at Prolyl endopeptidase FAP, the pIC50 is under 5.00.

As for `N#C[C@@H]1CS[C@H]2C[C@@H](NCCc3ccccc3)C(=O)N12`, the negative-log IC50 (pIC50) on Dipeptidyl peptidase 4 is under 4.80.

As to `N#C[C@@H]1CS[C@H]2C[C@](N)(C3CCCC3)C(=O)N12`, at Prolyl endopeptidase FAP, the pIC50 was under 5.00.

With `N#C[C@@H]1CS[C@H]2C[C@](N)(Cc3ccccc3)C(=O)N12`, the negative logarithm of the IC50 (pIC50) at Prolyl endopeptidase FAP was under 5.00.

Consider `N#C[C@@H]1CS[C@H]2C[C@@H](NC3CCCC3)C(=O)N12`, for which the negative-log IC50 (pIC50) at Dipeptidyl peptidase 4 was under 4.80.

Regarding `CC(C)C[C@@]1(N)C[C@@H]2SC[C@@H](C#N)N2C1=O`, the negative-log IC50 (pIC50) on Prolyl endopeptidase FAP is under 5.00.

With `N#C[C@@H]1CS[C@H]2C[C@](N)(C3CCCCC3)C(=O)N12`, on Prolyl endopeptidase FAP, the pIC50 is under 5.00.

For the molecule `CC[C@@]1(N)C[C@@H]2SC[C@@H](C#N)N2C1=O`, the pIC50 on Prolyl endopeptidase FAP is under 5.00.

On to `N#C[C@@H]1CS[C@H]2C[C@](N)(c3ccc(F)cc3)C(=O)N12`, for which the negative logarithm of the IC50 (pIC50) on Prolyl endopeptidase FAP was under 5.00.

`N#C[C@@H]1CS[C@H]2CC[C@H](N)C(=O)N12`: the pIC50 at Dipeptidyl peptidase 4 was under 5.80.

For the molecule `N#C[C@@H]1CS[C@H]2C[C@](N)(CC3CCCCC3)C(=O)N12`, the pIC50 on Prolyl endopeptidase FAP was under 5.00.

Take `CC[C@H](C)[C@@]1(N)C[C@@H]2SC[C@@H](C#N)N2C1=O`: on Prolyl endopeptidase FAP, the pIC50 was under 5.00.

As to `N#C[C@@H]1CS[C@H]2CC[C@@H](N)C(=O)N12`, the negative logarithm of the IC50 (pIC50) on Dipeptidyl peptidase 4 is under 5.80.

In the case of `CC(C)[C@@]1(N)C[C@@H]2SC[C@@H](C#N)N2C1=O`, the pIC50 on Prolyl endopeptidase FAP was under 5.00.

In the case of `N#C[C@@H]1CS[C@H]2C[C@](N)(c3ccccc3)C(=O)N12`, the pIC50 on Prolyl endopeptidase FAP was under 5.00.

By pIC50 is commonly meant −log10 of the IC50, conventionally taken in molar units.

For the origin of these results see ChEMBL document CHEMBL1152964, “Bicyclic cyanothiazolidines as novel dipeptidyl peptidase 4 inhibitors” (Bioorg Med Chem Lett, 2009).
